This passage reports deltaH and Activity results from ChEMBL document CHEMBL5678818, “Discovery of potent SOS1 inhibitors that block RAS activation via disruption of the RAS-SOS1 interaction” (Proc Natl Acad Sci U S A, 2019).

“And” between values parts separate entries of the source, which are not always exact repeats. Identical values can stand only once.

In test [1] the target is T1, Son of sevenless homolog 1 (Homo sapiens) (UniProt Q07889).
T1 sequence (whole entry): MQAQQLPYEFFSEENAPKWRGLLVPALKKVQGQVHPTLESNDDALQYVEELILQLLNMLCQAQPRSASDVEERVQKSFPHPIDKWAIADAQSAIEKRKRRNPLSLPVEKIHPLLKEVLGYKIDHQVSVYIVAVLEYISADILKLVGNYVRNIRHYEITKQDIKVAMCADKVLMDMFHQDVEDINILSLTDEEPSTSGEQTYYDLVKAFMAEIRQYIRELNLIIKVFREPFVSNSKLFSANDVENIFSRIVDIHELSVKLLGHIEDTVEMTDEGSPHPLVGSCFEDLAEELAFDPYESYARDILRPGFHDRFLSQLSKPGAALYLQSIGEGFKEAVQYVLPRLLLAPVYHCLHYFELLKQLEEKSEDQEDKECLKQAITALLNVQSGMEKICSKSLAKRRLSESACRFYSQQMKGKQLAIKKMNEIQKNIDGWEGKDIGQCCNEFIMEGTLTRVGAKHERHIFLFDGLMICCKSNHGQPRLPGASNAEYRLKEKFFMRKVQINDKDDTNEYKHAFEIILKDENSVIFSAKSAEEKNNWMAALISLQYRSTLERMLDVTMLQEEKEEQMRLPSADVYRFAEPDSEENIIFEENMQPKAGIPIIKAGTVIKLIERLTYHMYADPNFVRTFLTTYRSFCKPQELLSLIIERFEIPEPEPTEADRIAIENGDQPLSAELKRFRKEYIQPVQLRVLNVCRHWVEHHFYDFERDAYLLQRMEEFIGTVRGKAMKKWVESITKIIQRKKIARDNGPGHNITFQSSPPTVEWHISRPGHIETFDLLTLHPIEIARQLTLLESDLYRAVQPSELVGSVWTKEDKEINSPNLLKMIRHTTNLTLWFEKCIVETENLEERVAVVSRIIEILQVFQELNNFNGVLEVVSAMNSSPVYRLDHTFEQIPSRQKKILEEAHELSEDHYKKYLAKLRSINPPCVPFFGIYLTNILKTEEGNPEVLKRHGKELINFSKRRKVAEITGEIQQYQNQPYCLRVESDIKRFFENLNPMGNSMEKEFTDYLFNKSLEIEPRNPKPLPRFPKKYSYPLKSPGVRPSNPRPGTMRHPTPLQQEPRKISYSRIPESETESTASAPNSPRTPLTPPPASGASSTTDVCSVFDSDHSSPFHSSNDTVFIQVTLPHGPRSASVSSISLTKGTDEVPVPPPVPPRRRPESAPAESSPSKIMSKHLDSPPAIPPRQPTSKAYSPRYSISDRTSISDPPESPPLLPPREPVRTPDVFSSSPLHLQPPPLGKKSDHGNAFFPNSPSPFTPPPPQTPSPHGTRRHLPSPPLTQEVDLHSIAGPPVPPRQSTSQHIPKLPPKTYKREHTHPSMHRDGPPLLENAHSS
As to the kind of experiment: Binding affinity to N-terminal His10-tagged wild-type recombinant human SOS1 catalytic domain (564 to 1049 residues) expressed in Escherichia coli assessed as change in enthalpy by ITC analysis. The gist of the method: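 SOS1cat was titrated into a solution of the test ligand. Integrated injection enthalpies were plotted against the protein-to-compound molar ratio and fitted to derive the thermodynamic binding parameters.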

The target of test [2] is T2, Cyclin-dependent kinase-like 5 (Homo sapiens) (UniProt O76039).
T2 sequence (whole entry): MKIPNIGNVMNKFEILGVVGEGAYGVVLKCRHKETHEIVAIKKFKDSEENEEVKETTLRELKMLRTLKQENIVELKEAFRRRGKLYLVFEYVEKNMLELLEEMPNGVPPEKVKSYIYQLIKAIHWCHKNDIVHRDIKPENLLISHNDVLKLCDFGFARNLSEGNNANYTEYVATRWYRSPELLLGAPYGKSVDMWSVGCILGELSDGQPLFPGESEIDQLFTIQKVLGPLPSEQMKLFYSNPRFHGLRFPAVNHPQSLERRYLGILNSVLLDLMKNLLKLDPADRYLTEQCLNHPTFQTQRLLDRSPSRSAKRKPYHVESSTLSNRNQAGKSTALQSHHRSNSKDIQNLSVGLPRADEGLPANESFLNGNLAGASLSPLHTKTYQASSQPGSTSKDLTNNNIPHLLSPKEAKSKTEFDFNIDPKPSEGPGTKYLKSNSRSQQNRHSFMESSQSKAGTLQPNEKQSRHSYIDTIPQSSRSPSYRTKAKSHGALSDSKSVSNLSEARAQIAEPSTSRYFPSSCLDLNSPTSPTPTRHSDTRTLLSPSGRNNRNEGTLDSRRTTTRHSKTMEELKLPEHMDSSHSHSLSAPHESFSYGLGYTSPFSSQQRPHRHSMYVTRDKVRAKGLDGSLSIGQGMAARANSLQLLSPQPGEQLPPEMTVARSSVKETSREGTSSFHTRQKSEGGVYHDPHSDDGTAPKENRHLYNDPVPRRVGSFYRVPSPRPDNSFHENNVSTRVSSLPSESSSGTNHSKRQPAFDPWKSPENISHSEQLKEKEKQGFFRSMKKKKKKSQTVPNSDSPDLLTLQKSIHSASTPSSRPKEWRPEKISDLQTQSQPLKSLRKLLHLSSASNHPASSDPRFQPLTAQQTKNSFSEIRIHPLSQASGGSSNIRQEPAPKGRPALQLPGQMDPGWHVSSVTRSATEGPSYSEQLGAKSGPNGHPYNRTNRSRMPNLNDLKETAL
As to the kind of experiment: Inhibition of CDKL5 (unknown origin) assessed as residual activity at 1000 nM by KINOMEscan analysis relative to control.

The target of test [3] is Serine/threonine-protein kinase pim-2 (Homo sapiens) (UniProt Q9P1W9). As to the kind of experiment: Inhibition of PIM2 (unknown origin) assessed as residual activity at 1000 nM by KINOMEscan analysis relative to control.
Serine/threonine-protein kinase pim-2 (Homo sapiens), sequence (Q9P1W9 whole entry, looked up): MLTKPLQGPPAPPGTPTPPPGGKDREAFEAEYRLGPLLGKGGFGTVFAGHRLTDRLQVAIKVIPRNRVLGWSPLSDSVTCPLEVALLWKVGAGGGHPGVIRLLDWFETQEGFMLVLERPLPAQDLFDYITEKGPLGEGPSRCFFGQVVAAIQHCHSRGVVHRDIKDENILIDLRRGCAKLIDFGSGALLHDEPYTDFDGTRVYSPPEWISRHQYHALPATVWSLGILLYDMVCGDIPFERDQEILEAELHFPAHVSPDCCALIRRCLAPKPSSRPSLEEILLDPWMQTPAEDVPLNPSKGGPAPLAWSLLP

Take `COc1cc2ncnc(N[C@H](C)c3cccc4ccccc34)c2cc1OC`: the deltaH in test [1] is -14.1 kcal/mol. Besides, the Activity in test [2] was 94%; in test [3] it was 96%.

Regarding `CNCc1ccccc1-c1csc([C@@H](C)Nc2nc(C)nc3cc(OC)c(OC)cc23)c1` [BAY-293], the deltaH in test [1] was -16.1 kcal/mol and -17.9 kcal/mol.

Consider `COc1cc2nc(C)nc(N[C@H](C)c3cccc(-c4cn[nH]c4)c3)c2cc1OC`, for which the Activity in test [2] turned out to be 82%; in test [3], 88%.
